Source: ChEMBL document CHEMBL1130421, “A facile, alternative synthesis of 4'-thioarabinonucleosides and their biological activities” (J Med Chem, 1997)
Values after ≈ are worked out from the molar mass of the structure shown.

Experiments:
[1] = test system: Human alphaherpesvirus 2; assay: Antiviral activity against herpes simplex virus-2 (HSV-2) Ms strain in HEL ([…]) cells.; format: functional; conditions: Human alphaherpesvirus 2, HEL; read-out: ED50 (the source's name)
Procedure, shortened: (§1)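 Plaque reduction assay in HEL cells. Strains: HSV-1 VR-3, HSV-2 MS, HCMV AD 169. Run as described earlier.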

[2] = test system: Human betaherpesvirus 5; assay: Antiviral activity against human cytomegalovirus (HCMV) AD 169 strain HEL ([…]) cells.; format: functional; conditions: Human betaherpesvirus 5, HEL; read-out: ED50 (the source's name); procedure, shortened: as §1
[3] = test system: Human alphaherpesvirus 1; assay: Antiviral activity against herpes simplex virus-1 VR-3 strain in HEL ([…]) cells.; format: functional; conditions: Human alphaherpesvirus 1, HEL; read-out: ED50 (the source's name); procedure, shortened: as §1
[4] = test system: Human alphaherpesvirus 3; assay: Antiviral activity against varicella zoster virus (VZV) Oka strain in HEL ([…]) cells.; format: functional; conditions: Human alphaherpesvirus 3, HEL; read-out: ED50 (the source's name)
[5] = test system: CCRF-HSB-2; assay: Antiproliferative effects on CCRF-HSB-2 (human leukemia) cells.; format: functional, cell-based
Procedure, shortened: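 CCRF-HSB-2 cells at 1.1 × 10⁵ cells/mL in RPMI 1640 + 10% FBS. Compound added in medium or PBS as serial 0.5 log₁₀ dilutions. Incubated 3 days at 37 °C, 5% CO₂. MTT then added for another 4 h; formazan solubilized in acidic DMF/SDS. A570 read against 690 nm reference. IC50 read graphically from dose-inhibition curve.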

Structure (SMILES) | EC50 [1] [µg/mL] | EC50 [2] [µg/mL] | EC50 [3] [µg/mL] | EC50 [4] [µg/mL] | IC50 [5] [µg/mL]
Nc1nc(O)c2ncn([C@@H]3S[C@H](CO)[C@@H](O)[C@@H]3O)c2n1 | 0.59 (≈ 1.97 µM) | 0.01 (≈ 0.0334 µM) | 0.49 (≈ 1.64 µM) | 0.11 (≈ 0.368 µM) | 0.29 (≈ 0.969 µM)
Nc1nc(N)c2ncn([C@H]3S[C@H](CO)[C@@H](O)[C@@H]3O)c2n1 | > 100 | > 50 | > 100 | > 50 | > 100
Nc1ncnc2c1ncn2[C@H]1S[C@H](CO)[C@@H](O)[C@@H]1O | > 100 | > 50 | > 100 | > 50 | > 100
Nc1ncnc2c1ncn2[C@@H]1S[C@H](CO)[C@@H](O)[C@@H]1O | 13.5 (≈ 47.7 µM) | 1.36 (≈ 4.8 µM) | 18.4 (≈ 64.9 µM) | 1.85 (≈ 6.53 µM) | 14.8 (≈ 52.2 µM)
Nc1nc(N)c2ncn([C@@H]3S[C@H](CO)[C@@H](O)[C@@H]3O)c2n1 | 0.4 (≈ 1.34 µM) | 0.022 (≈ 0.0737 µM) | 0.52 (≈ 1.74 µM) | 0.11 (≈ 0.369 µM) | 0.2 (≈ 0.67 µM)
Nc1nc2c(ncn2COCCO)c(=O)[nH]1 [ACYCLOVIR] | 0.23 (≈ 1.02 µM) | 6.9 (≈ 30.6 µM) | 0.14 (≈ 0.622 µM) |  | > 100
Nc1ccn([C@@H]2O[C@H](CO)[C@@H](O)[C@@H]2O)c(=O)n1 [CYTARABINE] |  |  |  |  | 0.0086 (≈ 0.0354 µM)
Nc1nc2c(ncn2COC(CO)CO)c(=O)[nH]1 [GANCICLOVIR] | 0.039 (≈ 0.153 µM) | 0.21 (≈ 0.823 µM) | 0.016 (≈ 0.0627 µM) | 0.21 (≈ 0.823 µM) | 17 (≈ 66.6 µM)
O=c1[nH]c(=O)n([C@@H]2O[C@H](CO)[C@@H](O)[C@@H]2O)cc1/C=C/Br [SORIVUDINE] | 62 (≈ 178 µM) | > 50 | 0.036 (≈ 0.103 µM) | 0.0013 (≈ 0.00372 µM) | > 100
Nc1ncnc2c1ncn2[C@@H]1O[C@H](CO)[C@@H](O)[C@@H]1O [VIDARABINE] | 6.6 (≈ 24.7 µM) | 6.45 (≈ 24.1 µM) | 17.1 (≈ 64 µM) | 1.17 (≈ 4.38 µM) | 12.9 (≈ 48.3 µM)

The remaining lines, values ahead:

EC50 [1] [µg/mL] | EC50 [2] [µg/mL] | EC50 [3] [µg/mL] | EC50 [4] [µg/mL] | IC50 [5] [µg/mL] | Structure (SMILES)
71 (≈ 221 µM) | > 50 | 0.97 (≈ 3.02 µM) | > 50 | > 100 | O=c1[nH]c(=O)n([C@@H]2S[C@H](CO)[C@@H](O)[C@@H]2O)cc1/C=C/Cl
> 100 | > 50 | > 100 | > 50 | > 100 | O=c1[nH]c(=O)n([C@H]2S[C@H](CO)[C@@H](O)[C@@H]2O)cc1I
> 100 | > 50 | > 100 | > 50 | > 100 | O=c1[nH]c(=O)n([C@H]2S[C@H](CO)[C@@H](O)[C@@H]2O)cc1/C=C/Cl
58 (≈ 159 µM) | > 50 | 0.82 (≈ 2.25 µM) | 0.2 (≈ 0.548 µM) | > 100 | O=c1[nH]c(=O)n([C@@H]2S[C@H](CO)[C@@H](O)[C@@H]2O)cc1/C=C/Br
> 100 | > 50 | > 100 | > 50 | > 100 | O=c1[nH]c(=O)n([C@H]2S[C@H](CO)[C@@H](O)[C@@H]2O)cc1/C=C/Br
> 100 | > 50 | > 100 | > 50 | > 100 | CCc1cn([C@H]2S[C@H](CO)[C@@H](O)[C@@H]2O)c(=O)[nH]c1=O
4.6 (≈ 16.8 µM) | 44 (≈ 160 µM) | 0.77 (≈ 2.81 µM) | 6.6 (≈ 24.1 µM) | > 100 | Cc1cn([C@@H]2S[C@H](CO)[C@@H](O)[C@@H]2O)c(=O)[nH]c1=O
13.6 (≈ 35.2 µM) | > 50 | 3.5 (≈ 9.06 µM) | 27.1 (≈ 70.2 µM) | > 100 | O=c1[nH]c(=O)n([C@@H]2S[C@H](CO)[C@@H](O)[C@@H]2O)cc1I
> 100 | > 50 | > 100 | > 50 | 42 (≈ 153 µM) | Cc1cn([C@H]2S[C@H](CO)[C@@H](O)[C@@H]2O)c(=O)[nH]c1=O
6.5 (≈ 22.5 µM) | > 50 | 0.43 (≈ 1.49 µM) | > 50 | > 100 | CCc1cn([C@@H]2S[C@H](CO)[C@@H](O)[C@@H]2O)c(=O)[nH]c1=O
